Screening data deposited in PubChem by several laboratories.
In the library only some 1.5% were active in any assay of this set; here they are far more common.
Pf gamet viab: kills late stage P. falciparum gametocytes | P. falciparum stage V gametocytes, ATP luminescence, 24 h | inhibition, % at 10.9 µM | 0.065% of 150,000 active;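 active = inhibition above the mean plus 3 SD of compounds within the control limits, set per campaign, cut at about 38% in these data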
MDM2 E3 inh: blocks human Mdm2 ubiquitin ligase activity; Q00987; cell-based MDM2 ubiquitination luciferase reporter, 2 h; 0 = plate control, 100 = twice control, blank-subtracted; signal enhancement, % at 5 µM; 0.11% of 210,000 active; AID 1230;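 active = signal enhancement of 30% or more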;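 also: luminescence tracks abundance of the self-degrading MDM2-luciferase fusion protein; higher signal means inhibition of MDM2 E3 ligase activity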
Target sequence (Q00987 whole entry, looked up, the tested form may be a part): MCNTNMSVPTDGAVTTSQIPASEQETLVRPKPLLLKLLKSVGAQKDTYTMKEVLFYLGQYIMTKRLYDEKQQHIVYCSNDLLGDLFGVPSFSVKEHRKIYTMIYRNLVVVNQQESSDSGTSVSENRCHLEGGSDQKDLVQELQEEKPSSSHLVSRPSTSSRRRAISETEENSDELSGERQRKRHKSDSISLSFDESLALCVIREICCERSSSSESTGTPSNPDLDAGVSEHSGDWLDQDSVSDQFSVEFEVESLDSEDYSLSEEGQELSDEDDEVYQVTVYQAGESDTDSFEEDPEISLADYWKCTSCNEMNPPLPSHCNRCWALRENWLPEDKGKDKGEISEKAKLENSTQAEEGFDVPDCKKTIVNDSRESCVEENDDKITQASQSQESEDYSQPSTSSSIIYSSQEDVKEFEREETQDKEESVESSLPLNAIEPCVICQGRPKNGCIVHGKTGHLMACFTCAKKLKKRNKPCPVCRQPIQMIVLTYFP
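Timing – 2 h compound exposure at 37 °C · Assay system – mammalian cells stably expressing self-ubiquitinating, self-degrading MDM2 E3–luciferase fusion · Amount – 2000 cells seeded into each well · Measure – % luminescence enhancement versus blank-corrected plate control mean · Measured by – SteadyLite luminescence, 15 min reagent step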
Hsp70 act: transcriptional activators of Hsp70; activation, % at 10 µM; HeLa Hsp70 promoter luciferase reporter, luminescence; scaled: vehicle 0, proteasome-inhibitor control 100%; 0.04% of 200,000 active;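 active = activation above the mean across all tested compounds plus 3 SD, cutoff set per campaign, cut at about 5.5% in these data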
m-calpain inh: inhibitors of pig calpain II; purified calpain II, fluorogenic peptide substrate, 30 min; 0.37% of 220,000 active; inhibition, % at 16 µM;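 active = inhibition above about 50%, limit read from the data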
Wee1 stabilizer: blocks degradation of human Wee1 kinase; HeLa Luc-Wee1K328M stability, luciferase luminescence; 100% = proteasome inhibitor MG132 effect; P30291; reporter increase, % at 5 µM; AID 1321; 1.2% of 220,000 active;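 active = activation above the mean of all tested compounds plus 3 SD, set per screening run, cut at about 8.8% in these data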;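 also: cells exposed to compound for 20 h before luminescence read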
Hits are given with their value; – = inactive; · = no result given.

SMILES	Pf gamet viab	MDM2 E3 inh	Hsp70 act	m-calpain inh	Wee1 stabilizer
C/C(CC(=O)Nc1ccc(N(C)C)cc1)=N\NC(=O)c1ccccc1O	–	·	·	·	·
Cc1ccc(C(=O)C2CCN(C(=S)NCCCOC(C)C)CC2)cc1	–	·	·	·	·
N#C/C(=C/c1ccc(C(=O)O)cc1)C(=O)Nc1ccccc1	–	–	–	–	9.0
O=C(CN1CCCCCC1)Nc1ccc(S(=O)(=O)N2CCOCC2)cc1	–	–	–	–	9.6
CCCC(=O)Nc1ccc(NC(=O)c2ccccc2)nc1	–	·	·	–	10.3
CC(C)COc1ccc(CNC(=S)N/N=C/c2ccc([N+](=O)[O-])cc2)cc1	·	–	–	–	10.0
O=C1CC(c2ccccc2)=NN1c1nc(-c2ccccc2)cs1	–	–	–	–	10.8
COc1cc(OC)cc(C(=O)NC(=S)NCc2ccco2)c1	·	–	–	–	–
O=c1[nH]c2ccc(NC(=S)Nc3ccc(F)cc3)cc2[nH]1	–	–	·	–	9.7
COc1ccc(-c2cn3cccnc3n2)cc1NC(=O)c1cc(OC)c(OC)c(OC)c1	–	–	–	–	9.7
Cc1ccc(NS(=O)(=O)N(C)C)cc1	·	–	–	–	9.8
CN(C)c1ccc(CNCc2cccnc2)cc1	–	·	·	·	·
O=C(Nc1nc(COc2ccccc2)cs1)C1CCC1	·	·	–	–	9.3
O=S1(=O)CCO[C@H]2Cc3ccccc3[C@H]2N1Cc1ccc(F)cc1	–	·	·	·	·
Cc1cc(C)c(NC(=O)CCCCCNC2CCCCC2)c(C)c1	–	·	·	·	·
Cc1cc(C(=O)O)ccc1-n1c(C)cc(/C=C(/C#N)C(=O)Nc2ccccc2)c1C	–	–	–	58.6	–
CCC(CO)Oc1cc(NCc2ccccc2Cl)c2ncn(C(C)C)c2c1 (stereo not given)	–	·	·	·	·
CN(C(=O)CSc1ncnc2c(-c3cccs3)nsc12)C1CCCCC1	–	·	·	·	·
CNC(=S)Nc1ccc2[nH]c(=O)[nH]c2c1	–	–	–	–	–
COc1ccc(-c2[nH]nc3c2C(c2ccsc2)C(C#N)=C(N)O3)cc1 (stereo not given)	–	–	–	–	–
CCCCc1n[nH]c(=S)n1Cc1ccc(Cl)cc1	–	–	–	–	–
CCCCCNC(=O)c1ccc2c(=O)n(CCOC)c(=O)[nH]c2c1	·	–	–	–	10.0
O=C(O)/C=C/C(=O)Nc1ccc(C2(c3ccc(NC(=O)/C=C/C(=O)O)cc3)c3ccccc3-c3ccccc32)cc1	–	·	·	·	·
CCOC(=O)N1CCN(C(=O)c2cccn3c(=O)c4cc(Br)ccc4nc23)CC1	·	–	–	–	–
COC(=O)c1cccc(NC(=O)CCc2ccccc2)c1	–	–	–	–	9.4
SMILES	Pf gamet viab	MDM2 E3 inh	Hsp70 act	m-calpain inh	Wee1 stabilizer
CC(C)CNC(=O)c1cccc(NC(=O)CCc2ccccc2)c1	–	–	–	–	10.1
COc1ccc([C@@H]2[C@@H]3C(=O)N(C(C)(C)C)C(=O)[C@@H]3[C@]3(C)C(=O)N(c4ccc(C(F)(F)F)cc4)C(=O)N23)cc1	–	·	·	·	·
CCn1c(COc2ccc(OC)cc2)nnc1SCc1nc2ccccc2c(=O)[nH]1	·	–	–	–	9.8
CN(Cc1ccccc1)S(=O)(=O)c1ccc(NC(=O)c2ccccc2C(=O)O)cc1	–	·	·	·	·
O=[N+]([O-])c1ccc(NCCCNS(=O)(=O)c2ccc(Cl)cc2)c(Cl)c1	–	–	–	71.2	–
COc1ccc(CN2CC[C@H]3C=CC[C@@H](C(=O)NCCc4ccccc4)[C@H]3C2=O)cc1OC	–	·	·	·	·
O=C(O)c1ccc(N=Nc2c(O)[nH]c3cc(Cl)ccc23)cc1	–	·	·	–	12.1
CC(NC(=O)CCCCCN1C(=O)c2ccccc2C1=O)c1ccc2c(c1)CCCC2 (stereo not given)	–	–	–	57.2	–
CC(C)(C)c1nnc2sc(SCC(=O)N3CCCc4ccccc43)nn2c1=O	–	–	–	–	–
Cc1ccc(S(=O)(=O)N2[C@@H](c3cccc(Cl)c3)C(C(=O)O)=CC[C@H]2c2cccs2)cc1	–	·	·	·	·
O=C(CCc1ccccc1)Nc1ccc(S(=O)(=O)N2CCCC2)cc1	–	–	–	–	–
Cc1ccc(S(=O)(=O)NCC2CCC(C(=O)NCc3cccs3)CC2)cc1 (stereo not given)	–	–	–	–	–
COc1cc(CO)c(OC)c([N+](=O)[O-])c1	–	·	·	·	·
Cc1cc(NC(=S)N(Cc2cccc(Br)c2)CC2CCC(C(=O)O)CC2)ccc1Cl (stereo not given)	–	–	–	53.4	–
CCC(=O)Nc1ccc(S(=O)(=O)N2CCOCC2)cc1	–	–	–	–	–
